Compound activity (PubChem BioAssay)
The list is not random: actives were taken first. Their share in the collection is about 3.1%.
GalR3 antag: human GalR3 antagonism. O60755. HEK293 GalR3-CNG cAMP membrane potential fluorescence; galR3 body fused to GalR1 C-terminus. inhibition, % at 3 µM. actives 0.44% (n = 360,000);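 active = inhibition above the screen-wide average plus 3 SD, cut at about 13% in these data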;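 also: forskolin and galanin both at EC90 stimulate the cells; cAMP rise reported by CNG channel membrane potential dye signal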
Target sequence (O60755 1-299 limits assumed): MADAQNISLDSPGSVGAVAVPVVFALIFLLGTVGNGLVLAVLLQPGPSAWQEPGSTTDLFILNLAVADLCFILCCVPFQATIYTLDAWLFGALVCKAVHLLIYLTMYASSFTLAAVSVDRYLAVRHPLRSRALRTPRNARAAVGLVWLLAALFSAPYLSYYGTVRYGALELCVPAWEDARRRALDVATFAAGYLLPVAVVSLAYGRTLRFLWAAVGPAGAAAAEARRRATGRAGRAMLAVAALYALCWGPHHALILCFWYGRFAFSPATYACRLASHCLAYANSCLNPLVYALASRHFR
CHO parental Ca: signal in parental CHO cells, OX1R antagonist counter-screen. parental CHO-K1, ATP-induced calcium, Fluo-8 fluorescence. inhibition, % at 5.6 µM. actives 0.63% (n = 330,000). AID 463079;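 active = inhibition above that plate's mean sample inhibition plus 3 SD, cut at about 26% in these data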
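Assay system: parental CHO cells; Read-out basis: percent inhibition of ATP-evoked calcium rise, normalized to controls; Benchmarks: ATP and no-ATP DMSO wells; Compound dosing: single nominal dose of 5.6 µM per compound; Signal: Fluo-8 calcium dye fluorescence; Also added: ATP as calcium-mobilizing challenge; Repeats: singlicate.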
GPR7 antagonist: antagonists of human GPR7 (neuropeptides B/W receptor 1) | P48145 | GPR7-expressing cells, fluorescence antagonist assay | inhibition, % at 4.4 µM | actives 1.1% (n = 290,000); in the data active = inhibition above about 16%, passing the limit was not always enough;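 also: cells stimulated with the agonist NPW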
Target sequence (P48145 whole entry, looked up): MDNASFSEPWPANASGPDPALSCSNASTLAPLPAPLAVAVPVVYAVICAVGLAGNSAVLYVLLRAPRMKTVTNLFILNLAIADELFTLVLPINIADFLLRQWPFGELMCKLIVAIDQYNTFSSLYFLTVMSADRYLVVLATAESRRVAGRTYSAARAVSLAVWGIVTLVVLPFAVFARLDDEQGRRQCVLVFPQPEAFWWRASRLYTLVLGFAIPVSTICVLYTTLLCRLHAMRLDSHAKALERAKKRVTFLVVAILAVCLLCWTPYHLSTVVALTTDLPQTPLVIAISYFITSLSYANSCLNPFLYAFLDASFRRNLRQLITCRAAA
OX1R antag-1: antagonists of human orexin 1 receptor; actives 0.43% (n = 330,000); CHO/OX1R cells, Fluo-8 calcium fluorescence, orexin A; AID 434989; inhibition, % at 5 µM; O43613;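 active = inhibition above its plate's threshold, mean inhibition of all tested compounds on the plate plus 3 SD, cut at about 37% in these data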
OX1R antag-2: blocks the human orexin 1 receptor. actives 1.8% (n = 330,000). AID 485270. inhibition, % at 6.6 µM. OX1R-expressing cells, FRET antagonist read-out. O43613; in the data active = inhibition mostly above about 38%, no sharp cut-off; inactive = mostly below about 40%
GPR7 antag conf: human GPR7 antagonism, confirmation assay. shares compounds with GPR7 antagonist. GPR7-expressing cells, calcium fluorescence antagonist mode. inhibition, % at 4.4 µM. actives 52% (n = 2,400). AID 1952; in the data active = inhibition above about 24%;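 also: stimulated with the GPR7 agonist NPW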
MCHR1 antagonist: antagonizes human MCHR1, a GPR7 antagonist counter-screen. shares compounds with GPR7 antagonist. MCHR1-expressing cells, fluorescence antagonist assay. inhibition, % at 4.4 µM. actives 62% (n = 2,400); in the data active = inhibition above about 22%
OX1R Fluo8 conf: OX1R (human) antagonism, confirmed | actives 38% (n = 1,100) | inhibition, % at 5 µM | shares compounds with OX1R antag-1 | CHO/OX1R cells, orexin A calcium Fluo-8 fluorescence; in the data active = inhibition above about 29%
CHO Ca triplic: signal in parental CHO cells, OX1R antagonist counter-screen | shares compounds with OX1R antag-1 | parental CHO-K1, ATP-induced calcium, Fluo-8 fluorescence | inhibition, % at 5.6 µM | actives 9.3% (n = 1,100) | AID 492965;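 active = inhibition above a per-plate limit, the mean inhibition of that plate's test compounds plus 3 SD, cut at about 25% in these data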
OX1R HTRF conf: OX1R (human) antagonism, HTRF confirmed; inhibition, % at 6.6 µM; shares compounds with OX1R antag-2; actives 49% (n = 1,800); OX1R-expressing cells, HTRF antagonist assay; in the data active = inhibition above about 55%;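 also: CHO cells expressing OX1R stimulated with orexin A at about EC80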
CHO-K1 HTRF cnt: counter-screen: parental CHO-K1 HTRF response | shares compounds with OX1R antag-2 | parental CHO-K1 cells, HTRF counterscreen | inhibition, % at 6.6 µM | actives 48% (n = 1,800) | AID 493232; in the data active = inhibition above about 17%
GalR3 conf: confirmation of human galanin receptor 3 antagonists. inhibition, % at 3 µM. actives 59% (n = 1,600). AID 652245. shares compounds with GalR3 antag. HEK293 GalR3 CNG cAMP biosensor, membrane potential fluorescence; galR3 fused to GalR1 carboxy tail; challenged with forskolin and galanin at EC90;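 active = inhibition above the primary screen's cutoff, the mean inhibition of all screened compounds plus 3 SD, cut at about 13% in these data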
HEK-CNG parental: counter-screen for GalR3 antagonists: nonspecific agonists in parental HEK-CNG cells; shares compounds with GalR3 antag; HEK293-CNG parental cells, cAMP membrane potential fluorescence; normalised: DMSO wells 0%, forskolin wells 100%; activation, % at 3 µM; actives 10% (n = 1,600); AID 652268; in the data active = activation above about 1.3%
Of the large screens only hits and unclear results are named; the others gave an inactive call (follow-up assays come after a bar, where shown).

CCOC(=O)CC(=O)CSc1ncnc2c1oc1ccccc12	none | OX1R Fluo8 conf inactive | CHO Ca triplic inactive
COc1ccc(NC(=O)c2ccc(NC(=O)COC(=O)c3cnc(C)cn3)cc2)cc1	none (no result: GPR7 antagonist) | OX1R Fluo8 conf inactive | CHO Ca triplic inactive
CN(Cc1ccccc1)C1=CC(=[N+]2CCCC2)CC(C)(C)C1	GalR3 antag 59, GPR7 antagonist 29 | GPR7 antag conf 49 | MCHR1 antagonist 38 | GalR3 conf 65 | HEK-CNG parental 2.3
Cc1c(C(=O)N2CCc3ccccc32)cnn1C	none (no result: GalR3 antag) | GalR3 conf inactive | HEK-CNG parental inactive
CC(=O)OCCNc1cc(Sc2nc3ccccc3[nH]2)c2nonc2c1[N+](=O)[O-]	GalR3 antag 45.7, CHO parental Ca 48.0, GPR7 antagonist 33.5, OX1R antag-2 98.4 | GPR7 antag conf 60.0 | MCHR1 antagonist 101.2 | GalR3 conf 31.7 | HEK-CNG parental inactive
CCN(CC)CCNC(=O)CCc1c(C)nc2c(c(C)nn2-c2ccc(C)cc2)c1C	none (no result: CHO parental Ca, GPR7 antagonist, OX1R antag-1, OX1R antag-2) | MCHR1 antagonist inactive
CC1CN(C(=O)Nc2cccc(C(F)(F)F)c2)CC(C)O1 (configuration not stated)	GPR7 antagonist 27 (no result: GalR3 antag) | GPR7 antag conf 24 | MCHR1 antagonist 36 | GalR3 conf inactive | HEK-CNG parental inactive
O=C(Nc1cccc(Cl)c1)Nc1ccc2c(c1)OCO2	none | OX1R Fluo8 conf inactive | CHO Ca triplic inactive
Cc1ccc(O)c(NC(=O)c2noc3c2CCc2ccccc2-3)c1	none | OX1R Fluo8 conf inactive | CHO Ca triplic inactive
CC(c1ccco1)N(C(=O)c1ccccc1NS(=O)(=O)c1ccc(Cl)c([N+](=O)[O-])c1)c1ccccn1 (configuration not stated)	GPR7 antagonist 24.0, OX1R antag-2 97.7 | GPR7 antag conf inactive | MCHR1 antagonist 30.8 | OX1R HTRF conf inactive | CHO-K1 HTRF cnt inactive
CCOc1cc(CNCc2ccccc2)ccc1OCc1ccc(Cl)cc1	GalR3 antag 42, CHO parental Ca 92, GPR7 antagonist 66, OX1R antag-1 69 | GPR7 antag conf 56 | MCHR1 antagonist 78 | GalR3 conf 26 | HEK-CNG parental 5.5
Cc1cccc(OCCCN2CCC(C(O)(c3ccccc3)c3ccccc3)CC2)c1	none (no result: CHO parental Ca, GPR7 antagonist, OX1R antag-1, OX1R antag-2)
Nc1c(C(=O)O)ccc2c1C(=O)c1ccccc1C2=O	GPR7 antagonist 23.0, OX1R antag-2 107.1 | GPR7 antag conf inactive | MCHR1 antagonist inactive | OX1R HTRF conf inactive | CHO-K1 HTRF cnt 28.8
COc1cc(C(=O)NCc2nnc(SCC(=O)N3CCCCCC3)o2)cc(OC)c1OC	none
O=C(Nc1ccc(S(=O)(=O)N2CCCC2)cc1)c1ccc(CN2CCc3ccccc3C2)cc1	GalR3 antag 96, CHO parental Ca 38, GPR7 antagonist 28, OX1R antag-1 49 | GPR7 antag conf 47 | MCHR1 antagonist 63 | GalR3 conf 105 | HEK-CNG parental inactive
COC(=O)[C@H](Cc1ccccc1)NC(=O)/C=C/[C@H]1O[C@@H](n2cc(C)c(=O)[nH]c2=O)C[C@@H]1O	none (no result: CHO parental Ca, GPR7 antagonist, OX1R antag-1, OX1R antag-2)
COC(=O)c1cc2ccccn2c2c(C(=O)OC)c(C(=O)OC)cc1-2	GPR7 antagonist 31.4, OX1R antag-2 94.3 | GPR7 antag conf inactive | MCHR1 antagonist 21.9 | OX1R HTRF conf inactive | CHO-K1 HTRF cnt 24.9
COc1cccc(CN(C)C(=O)c2cc(COc3ccc4ncccc4c3)on2)c1	GalR3 antag 88, CHO parental Ca 66, GPR7 antagonist 33 | GPR7 antag conf 40 | MCHR1 antagonist 57 | GalR3 conf 99 | HEK-CNG parental inactive
COc1ccc(-c2cc(-c3ccc(OC)c(OC)c3)n[nH]2)c(O)c1	none | OX1R Fluo8 conf inactive | CHO Ca triplic inactive
CCn1nc(C(=O)Nc2cccc3ccccc23)c(Cl)c1Cl	none | OX1R Fluo8 conf inactive | CHO Ca triplic inactive
CSCC[C@H](NC(=O)C1CCN(S(=O)(=O)c2ccc(C)cc2)CC1)C(=O)NC1CCS(=O)(=O)C1 (some centres not stated)	none
CCOC(=O)c1cc2[nH]c3ccccc3c2[n+](-c2ccc([N+](=O)[O-])cc2)c1C	GPR7 antagonist 23.1, OX1R antag-2 114.2 | GPR7 antag conf inactive | MCHR1 antagonist inactive | OX1R HTRF conf inactive | CHO-K1 HTRF cnt 75.3
COc1ccc(-c2c[n+]3c(n2-c2ccc(C)cc2)CCCCC3)cc1	GalR3 antag 71.1, GPR7 antagonist 25.1 | GPR7 antag conf 46.8 | MCHR1 antagonist 38.2 | GalR3 conf 91.7 | HEK-CNG parental inactive
O=C(N/N=C/c1c[nH]c2ccccc12)c1cc(-c2ccc(-c3ccccc3)cc2)n[nH]1	none
COc1cccc(NS(=O)(=O)c2ccc3c(c2)NC(=O)C(C)S3)c1 (configuration not stated)	none
CN(C)C(=O)c1cc2cc([N+](=O)[O-])ccc2s1	GPR7 antagonist 26.4, OX1R antag-2 119.8 | GPR7 antag conf inactive | MCHR1 antagonist inactive | OX1R HTRF conf inactive | CHO-K1 HTRF cnt 32.7
O=C(CSc1n[nH]c(=O)[nH]c1=O)c1ccc([N+](=O)[O-])cc1	GPR7 antagonist 25.9, OX1R antag-2 134.0 | GPR7 antag conf inactive | MCHR1 antagonist inactive | OX1R HTRF conf 55.5 | CHO-K1 HTRF cnt 80.1
CC1CCN(CCCCOc2ccc([N+](=O)[O-])cc2)CC1	none
Cc1ccc(NC(=O)C2(C)CCN2C(=O)Cc2ccc(C(C)(C)C)cc2)cc1C (configuration not stated)	none (no result: CHO parental Ca, GPR7 antagonist, OX1R antag-1, OX1R antag-2)
C#CCOCCOCCOCCNc1nc(N2CCN(C(=O)[C@H]([C@@H](C)CC)n3cc(CCC(=O)O)nn3)CC2)nc(N2CCN(C(=O)[C@H](CCCCN)n3cc(CCC(=O)O)nn3)CC2)n1	none (no result: GalR3 antag, CHO parental Ca, GPR7 antagonist, OX1R antag-1, OX1R antag-2) | GalR3 conf inactive | HEK-CNG parental inactive
O=C(CNC(=O)c1ccc(Oc2ccccc2)cc1)OCc1ccc(Br)cc1	none | OX1R Fluo8 conf inactive | CHO Ca triplic inactive
COc1ccc(-c2cc(=O)c3ccccc3s2)cc1	GPR7 antagonist 34.8, OX1R antag-2 83.2 | GPR7 antag conf inactive | MCHR1 antagonist 27.1 | OX1R HTRF conf 85.4 | CHO-K1 HTRF cnt inactive
